Experimental findings from ChEMBL document CHEMBL1128415 (J Med Chem, 1995) are described below.

In experiment [1] the target is T1, Angiotensin II receptor (AT-1) type-1 (Rattus norvegicus) (UniProt P29089+P25095). The experiment can be described thus: Inhibition of pressor response induced by infusion of angiotensin II in rats, administered perorally. Format: functional. In a few lines: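 Sprague-Dawley rats (n = 18-28) dosed by gastric tube in groups; vehicle water or water with 2 equiv NaOH; controls given water. At 50 min rats anaesthetised, pithed, ventilated, with carotid and jugular catheters. At 1 h post-dose AII 0.75 μg/kg iv given.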

For experiment [2], the target named is T1, Angiotensin II receptor (AT-1) type-1 (Rattus norvegicus). The experiment can be described thus: Inhibition of pressor response induced by infusion of AII in rats when dose is administered intravenously. The class given is functional. In a few lines: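 Normotensive Sprague-Dawley pithed rats (n = 4), BP recorded by carotid catheter. AII 0.75 μg/kg injected via jugular vein; three control responses taken. Each later AII challenge followed, by 5 min, an iv injection of antagonist at increasing doses, in water or water with 2 equiv NaOH.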

The target of experiment [3] is T2, Angiotensin II receptor (AT-1) type-1 (Rattus norvegicus, UniProt P29089+P25095).
T2 sequence (P29089 whole entry): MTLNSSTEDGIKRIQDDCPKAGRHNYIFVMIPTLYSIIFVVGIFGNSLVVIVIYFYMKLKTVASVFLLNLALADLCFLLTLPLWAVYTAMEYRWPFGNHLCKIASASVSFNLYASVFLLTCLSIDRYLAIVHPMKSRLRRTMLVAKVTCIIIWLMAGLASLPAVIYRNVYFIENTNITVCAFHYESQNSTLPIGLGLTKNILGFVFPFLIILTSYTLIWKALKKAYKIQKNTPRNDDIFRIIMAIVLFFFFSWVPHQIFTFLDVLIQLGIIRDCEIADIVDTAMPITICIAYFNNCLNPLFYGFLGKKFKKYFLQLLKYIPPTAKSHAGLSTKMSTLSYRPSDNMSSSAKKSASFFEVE
T2 sequence (P25095 whole entry): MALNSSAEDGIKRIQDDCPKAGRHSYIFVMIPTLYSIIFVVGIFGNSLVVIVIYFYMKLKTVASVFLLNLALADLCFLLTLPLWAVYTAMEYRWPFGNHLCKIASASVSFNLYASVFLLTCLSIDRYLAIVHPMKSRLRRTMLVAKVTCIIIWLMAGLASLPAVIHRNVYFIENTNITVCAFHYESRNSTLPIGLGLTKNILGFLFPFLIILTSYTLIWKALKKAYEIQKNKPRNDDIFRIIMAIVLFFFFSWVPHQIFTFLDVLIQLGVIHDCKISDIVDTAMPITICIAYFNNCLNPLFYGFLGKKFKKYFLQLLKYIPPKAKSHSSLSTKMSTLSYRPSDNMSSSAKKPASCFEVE
Nature of the experiment: Specific binding inhibition of [125I]AII to Angiotensin II receptor, type 1 in rat liver membrane. Format: cell membranes.

Where “and” joins values, the source holds several entries; their conditions need not be identical. Equal entries are not always repeated. Bounds are passed on as bounds.

With `CCCCc1nc(SCC(F)(F)C(F)(F)CO)c(C(=O)O)n1Cc1ccc(-c2ccccc2S(=O)(=O)NC(=O)NCCC)cc1`, the results for the ID50 in experiment [1] and in experiment [2] were 5.3 mg/kg and 0.83 mg/kg, respectively. The compound also displayed an IC50 in experiment [3] of 0.3 nM.

For `CCCCc1nc(SC)c(C(=O)O)n1Cc1ccc(-c2ccccc2S(=O)(=O)NC(=O)CCC)cc1`, the ID50 in experiment [1] was found to be 0.95 mg/kg; in experiment [2], 0.06 mg/kg. The compound also yielded an IC50 in experiment [3] of 0.2 nM.

For `CCCCc1nc(SC)c(C(=O)O)n1Cc1ccc(-c2ccccc2S(=O)(=O)NC(=O)OCC(C)C)cc1`, the values for the ID50 in experiment [1] and in experiment [2] were 0.43 mg/kg and 0.15 mg/kg, respectively. In experiment [3], this compound gave a 50% inhibitory concentration (IC50) of 0.2 nM.

For `CCCCc1nc(SC)c(C(N)=O)n1Cc1ccc(-c2ccccc2S(=O)(=O)NC(=O)NCCC)cc1`, the values for the ID50 in experiment [1] and in experiment [2] were 2.83 mg/kg and 0.06 mg/kg, respectively. In experiment [3], this compound had an IC50 of 1 nM.

Consider `CCCCc1nc(SC(F)(F)F)c(C(=O)O)n1Cc1ccc(-c2ccccc2S(=O)(=O)NC(=O)NCCC)cc1`, for which the ID50 was found to be 1.28 mg/kg in experiment [1] and 0.11 mg/kg in experiment [2]. This compound also displayed a 50% inhibitory concentration (IC50) in experiment [3] of 0.8 nM.

Take `CCCCc1nc(SC)c(C(=O)O)n1Cc1ccc(-c2ccccc2S(N)(=O)=O)cc1`: the ID50 in experiment [1] was greater than 30 mg/kg; in experiment [2], 5.6 mg/kg. For the same compound, the IC50 in experiment [3] is listed as 36 nM.

In the case of `CCCCc1nc(SC)c(C(=O)NCC(=O)OC)n1Cc1ccc(-c2ccccc2S(=O)(=O)NC(=O)NCCC)cc1`, the ID50 in experiment [1] came out at 2.4 mg/kg; in experiment [2], 0.05 mg/kg. The compound further had an IC50 in experiment [3] of 0.8 nM.

For `CCCCc1nc(SC)c(C(=O)O)n1Cc1ccc(-c2ccccc2S(=O)(=O)NC(=O)OC)cc1`, the ID50 in experiment [1] worked out at 1.54 mg/kg; in experiment [2] it was 0.1 mg/kg. Also, the IC50 in experiment [3] stood at 0.9 nM.

With `CCCCc1nc(SC)c(C(=O)O)n1Cc1ccc(-c2ccccc2S(=O)(=O)NC(C)=O)cc1`, the ID50 turned out to be 2.02 mg/kg in experiment [1] and 0.13 mg/kg in experiment [2]. The IC50 in experiment [3] stood at 1 nM.

Take `CCCCc1nc(SC)c(C(=O)O)n1Cc1ccc(-c2ccccc2S(=O)(=O)NC(=O)Cc2ccccc2)cc1`: the ID50 in experiment [1] worked out at 1.75 mg/kg; in experiment [2], 0.44 mg/kg. Moreover, the concentration for half-maximal inhibition (IC50) in experiment [3] amounted to 0.08 nM.

In the case of `CCCCc1nc(Cl)c(C(=O)O)n1Cc1ccc(-c2ccccc2S(=O)(=O)NC(=O)NCCC)cc1`, the ID50 in experiment [1] came out at 3.1 mg/kg; in experiment [2] it was 0.16 mg/kg. The IC50 in experiment [3] is listed as 1 nM.

Turning to `CCCCc1nc(SC)c(C(=O)NCC(=O)O)n1Cc1ccc(-c2ccccc2S(=O)(=O)NC(=O)NCCC)cc1`, the ID50 amounted to 3.55 mg/kg in experiment [1] and 0.06 mg/kg in experiment [2]. The same compound had a half-maximal inhibitory concentration (IC50) in experiment [3] of 1.5 nM.

In the case of `CCCCc1nc(SC)c(C(=O)O)n1Cc1ccc(-c2ccccc2S(=O)(=O)NC(=O)NCCC)cc1`, the ID50 was 0.7 mg/kg and 0.4 mg/kg in experiment [1]; 0.11 mg/kg and 0.13 mg/kg in experiment [2]. The compound further gave an IC50 in experiment [3] of 0.3 nM.

Consider `CCCCc1nc(SC)cn1Cc1ccc(-c2ccccc2S(=O)(=O)NC(=O)NCCC)cc1`, for which the ID50 in experiment [1] is greater than 10 mg/kg; in experiment [2], 0.7 mg/kg. Moreover, in experiment [3], the IC50 is given as 2.6 nM.

In the case of `CCCCc1nc(SC)c(CO)n1Cc1ccc(-c2ccccc2S(=O)(=O)NC(=O)NCCC)cc1`, the results for the ID50 in experiment [1] and in experiment [2] were greater than 10 mg/kg and 0.21 mg/kg, respectively. For the same compound, the 50% inhibitory concentration (IC50) in experiment [3] is given as 4.5 nM.

For `CCCCc1nc(SC(F)F)c(C(=O)O)n1Cc1ccc(-c2ccccc2S(=O)(=O)NC(=O)NCCC)cc1`, the ID50 in experiment [1] was 0.73 mg/kg; in experiment [2], 0.07 mg/kg. The concentration for half-maximal inhibition (IC50) in experiment [3] was determined as 0.5 nM.

With `CCCCc1nc(SCCCCO)c(C(=O)O)n1Cc1ccc(-c2ccccc2S(=O)(=O)NC(=O)NCCC)cc1`, the ID50 is 9.81 mg/kg in experiment [1] and 0.12 mg/kg in experiment [2]. This compound also came in with a 50% inhibitory concentration (IC50) in experiment [3] of 0.4 nM.

Consider `CCCCc1nc(SCC(F)(F)F)c(C(=O)O)n1Cc1ccc(-c2ccccc2S(=O)(=O)NC(=O)NCCC)cc1`, for which the ID50 was determined as 2.28 mg/kg in experiment [1] and 0.8 mg/kg in experiment [2]. Moreover, the IC50 in experiment [3] is on record as 0.6 nM.

On to `CCCCc1nc(SC)c(C(=O)NC)n1Cc1ccc(-c2ccccc2S(=O)(=O)NC(=O)NCCC)cc1`, for which the ID50 in experiment [1] was 4.86 mg/kg; in experiment [2] it was 0.02 mg/kg. This compound gave an IC50 in experiment [3] of 2.1 nM.
